# Measurements pooled from the literature.
# Target: Insulin receptor-related protein (INSRR, Homo sapiens, UniProt P14616)
SMILES,assay,conditions,quantity,value
O=c1[nH]c2ccccc2n1C1CCN(Cc2ccc(-c3[nH]c4cc5ncnc5cc4nc3-c3ccccc3)cc2)CC1,cell-free assay,0.5 µM,remaining signal,101%
Cn1cncc1[C@](O)(COc1ccc(C#N)cc1-c1ccc(OC(F)(F)F)cc1)c1ccc(C#N)cc1,"cell-free assay, competition with immobilised ligand",1 µM,remaining binding,93%
COc1ncccc1-c1cnn2ccc(N3CCN(C(=O)OC(C)C)CC3)nc12,"binding, competition with immobilised ligand",1 µM,remaining binding,96%
C#Cc1n[nH]c2c(-c3cn([C@@H](C)c4ccccc4)c(=O)[nH]c3=O)cc(F)cc12,"enzyme activity, inhibitor",0.1 µM,inhibition,6.9%
COc1cc(Nc2ncc(F)c(Nc3ccc4c(n3)NC(=O)C(C)(C)O4)n2)cc(OC)c1OC,"binding, competition with immobilised ligand",10 µM,inhibition,53%
C#Cc1n[nH]c2c(-c3cn(C(C)c4ccccn4)c(=O)[nH]c3=O)cc(F)cc12 (centres unmarked),"enzyme activity, inhibitor",1 µM,inhibition,0.7%
Cc1nn(C)cc1-c1nc2c(N3CCN(Cc4ccc(Cl)cc4)CC3)c(Cl)cnc2[nH]1,"binding, competition with immobilised ligand",1 µM,remaining binding,100%
Cn1cc(-c2cccc(N3CCc4c(sc5c4CC(C)(C)C5)C3=O)c2CO)cc(Nc2ccncn2)c1=O,"enzyme activity, inhibitor",1 µM,inhibition,2%
CC(C)(C)c1cc(C=C(C#N)C#N)cc(Br)c1O,"enzyme activity, inhibitor",0.5 µM,remaining activity,103%
Cn1cc(-c2cc(F)cc(N3CCn4c(cc5c4CCCC5)C3=O)c2CO)cc(Nc2ccc(N3CCN(C4COC4)CC3)cn2)c1=O,"enzyme activity, inhibitor",0.1 µM,inhibition,15%
Nc1ncc(-c2nc(N3CCOCC3)nc(N3CCOCC3)n2)c(C(F)F)n1,"binding, competition with immobilised ligand",10 µM,remaining binding,80%
